# Assay results reported in the EternaBench riboswitch data.
# Tested on: MS2 coat protein
# Experiment: apparent Kd, MS2 coat protein; higher = weaker binding; RNA-MaP array; FMN 200 µM where present
# In short: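 The apparent Kd comes from binding curves fitted cluster by cluster, filtered, and summarised as a median. Those curves followed SNAP-549-labelled MS2 coat protein from 0.7 or 1.5 nM, doubling to 3 µM, on Illumina sequencing-chip clusters where stalled E. coli RNA polymerase had transcribed the designs, without and then with constant ligand. The buffer was 100 mM Tris-HCl pH 7.5, 80 mM KCl, 4 mM MgCl2, BSA, DTT, yeast tRNA and Tween-20, and green signal was normalised to red-channel RNA signal and control-cluster median Fmax.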
# [1] = designed as: ON switch for flavin mononucleotide, no ligand
# [2] = ligand present: flavin mononucleotide, designed as: ON switch for flavin mononucleotide
# [3] = designed as: OFF switch for flavin mononucleotide, no ligand
# [4] = ligand present: flavin mononucleotide, designed as: OFF switch for flavin mononucleotide
Sequence,apparent Kd [1] [nM],apparent Kd [2] [nM],apparent Kd [3] [nM],apparent Kd [4] [nM]
AAAAAAAAAAGGCAGGAUAUCUAAAAAAAAACAUGAGGAUCACCCAUGUAAAAAAAAAAAAAGUGGGAGAAGGGCCAAAAAAAAAA,35.9,18.1,–,–
AAAAAAAAAAGUCAGGAUAUACAAAUUUUUACAUGAGGAUCACCCAUGUUAAAAAAAAAAAAAAAGUAGAAGGGACAAAAAAAAAA,20.9,16.9,–,–
AAAAAACAUGAGGAUCACCCAUGUAAGGAUAUGCUGAAAAACACGGAAAAAACGUGCAGCAGAAGGUACAAAAG,–,–,59.5,85.9
AAAAAACAUGAGGAUCACCCAUGUCCUCGGACAUGAGGAUAUGUACAGACUUCGGUCUGUACAGAAGGCAUGUCUU,302,308,–,–
AAAAAACAUGAGGAUCACCCAUGUCCUCGGACGUGAGGAUAUGUACAGACUUCGGUCUGUACAGAAGGCAUGUCAA,408,604,–,–
AAAAAACAUGAGGAUCACCCAUGUCUUCGGACAUGAGGAUAUGUACAGACUUCGGUCUGUACAGAAGGCAUGUCUU,97.2,22.8,–,–
AAAAAACAUGAGGAUCACCCAUGUGAGGAUAUCACUAGUCAGUCCUCGGAGUGAGUACUGAGAAGGCACAUAAA,–,–,68.1,44.9
AAAAAACAUGAGGAUCACCCAUGUGAGGAUAUCCGAAAAAAAAAAAAAAAAAAAAAAAGGAGAAGGCGCAGCAA,–,–,242,206
AAAAAACAUGAGGAUCACCCAUGUGAGGAUAUGAUGCGAAUAAAGAAAGAAGAAAGCAUCAGAAGGCACAUAUG,–,–,86.6,254
AAAAAACAUGAGGAUCACCCAUGUGAGGAUAUGCGAAAAAAAAAAAAAAAAAAAAAAAGCAGAAGGUACAAAAA,–,–,92.2,47.6
AAAAACAGAGGAUAUACAAAAUGAUGACGAAAGUCAUCAAAACAUGAGGAUCACCCAUGUAGAAGGCUGAAAAA,–,–,25.9,22.9
AAAAAGCGAGGAUAUACAUAGCUAAGACAAAUAAGCAAAAAACAUGAGGAUCACCCAUGUAGAAGGCGCAAAAA,–,–,19.2,15.4
AAAAAGCGAGGAUAUACAUGAGGAUCACCCAUGUGAAAAAAAAAAAAAAAAAAAAAAAGUAGAAGGCGCAAAAA,–,–,85.8,65.3
AAAAAGCGAGGAUAUGCGGGCGGGUGCGGCCAGCCGAUGUGACAUGAGGAUCACCCAUGUAGAAGGCGCAAAAA,–,–,12.3,15.1
AAAAAGGCAGGAUAUACAUGAGGAUCACCCAUGUAAAGAAAGAAAGAAGAAAGGGAAAGUAGAAGGGCCAAAAA,–,–,38.2,46
AAAAAGGGAGGAUAUACAUGAGGAUCACCCAUGUGAAAAAAAAAAAAAAAAAAAAAAAGUAGAAGGCCCAAAAA,–,–,67.1,53.8
AAAAAGUCAGGAUAUACGAAAAAAAAAAAAAAAAAAAAAAAGUAGAAGGGACAUGAGGAUCACCCAUGUGAAAA,–,–,74.7,39.3
AAAAAGUGAGGAUAUCGGAAAAAAAAAAAAAAAAAAAAAAACGAGAAGGCACAUGAGGAUCACCCAUGUAAAAA,–,–,42.3,33.6
AAAAAGUGAGGAUAUGCUGCUCGUCACUUGCGUGAUGAGUAGCAGAAGGCACAUGAGGAUCACCCAUGUAAAAA,–,–,36.2,42.8

Sequence,apparent Kd [1] [nM],apparent Kd [2] [nM],apparent Kd [3] [nM],apparent Kd [4] [nM]
AAAAAGUUAGGAUAUACAUGAGGAUCACCCAUGUACAUAUAUGGAGAAAAAAACAGUAGUAGAAGGGACAAAAA,–,–,25.6,35.1
AAAACAUGAGGAUCACCCAUGUAAAGAACGCUUAAUAGAUCUGAGGAUAUACUAGAAUUUACGUAGUAGAAGGCAGUGGGUACA,31.3,25.3,–,–
AAAACAUGAGGAUCACCCAUGUAAAGAACGGUUAAUAAAUGUGAGGAUAUACUAAAAUUUUCGUAGUAGAAGGCACUGGGUACA,22.2,24.8,–,–
AAAACAUGAGGAUCACCCAUGUAAAGAACGGUUAAUAGAUGUGAGGAUAUACUAGAAUUUAGGUAGUAGAAGGCACUGGGUACA,21.7,23.4,–,–
AAAACAUGAGGAUCACCCAUGUAAAGAUCGGUUGAUGAAAGUGAGGAUAUACAAAAUUUUAUGGAGUAGAAGGCACUGGGUUGA,67.4,47.7,–,–
AAAACAUGAGGAUCACCCAUGUUUAGAUCGGUCAAUAGAAGUGAGGAUAUACGAAGUUAAGGCUGGUAGAAGGCACUGGGUACA,32.4,32.2,–,–
AAAACCUCAUGAGGAUAUCCAACAUGAGGAUCACCCAUGUUAGUCUCAGUACUAGAUACUUGAGAGGAGAAGGCAUGCCAGGGC,97,31.6,–,–
AAAACUCAGAUAGGAUAUAUAGGAUAACUUAAGACCUAACAUGAGGAUCACCCAUGUGAUUAUUCGUAGAAGGAUCAUUGAACC,240,238,–,–
AAAAGACAUGAGGAUCACCCAUGUAAAGACGUGGGAGGAUAUGUAUGGAAACCAGACUGUACAGAAGGCCUUUGUC,161,52.4,–,–
AAAAGACAUGAGGAUCACCCAUGUCAAGACGUGGGAGGAUAUGCAUGGAAAACAUGCUGUGCAGAAGGCCCGUGUC,25.6,17.9,–,–
AAAAGACAUGAGGAUCACCCAUGUUAAGACGUGGGAGGAUAUGUAUGGAAAACAUGCUGUACAGAAGGCCCGUGUC,53.8,19.7,–,–
AAAAGCUAAGGAUAUACAUGAGGAUCACCCAUGUACACCGGUACGGGUGCGAACUCCUGUAGAAGGUGGGAUAA,–,–,148,159
AAAAGGUUAGGAUAUGCGUGGAAAAAGUGUAUCUAAAAAAAACAUGAGGAUCACCCAUGUAGAAGGGACUUAAA,–,–,45.3,44
AAAAGUUUGGAGGAUAUCCAUCCAAACGGAUAAGGAGAAGGCCGGACAUGAGGAUCACCCAUGUGAUUAGGUUA,–,–,14.2,24.8
AAAAUACAUGAGGAUCACCCAUGUCAGGAUAUGCUAAAAAAAAAAUUAAAAAAAAAAUGUAGAAGGGACUAAAA,–,–,99,106
AAAAUCAAGUCAGGAUAUCGUGCGGUUGGUCGUUACAUGAGGAUCACCCAUGUCUUCCGGUAGCUCGAGAAGGGACGUGAGCCC,18.6,8.33,–,–
AAAAUGUGUACAUGAGGAUCACCCAUGUAUCGACUCCAAAGCAAGGAUAUGAUCAUGGGAAUUGGUCAGAAGGUGCAGGGUCUG,205,25.8,–,–
AAACACAGACAUGAGGAUCACCCAUGUUAUGAAGAUACUGGGAGAAGGGCGAUUGCAAAGCAAUCGCAGGAUAUUCGUAUUGUG,31.2,11,–,–
AAACACGGACAUGAGGAUCACCCAUGUGGCGAAAGCCUAGGGAGAAGGCAGUAUGCAAAGCAUUCUGAGGAUAUUCAUACCGUG,160,13.4,–,–

Sequence,apparent Kd [1] [nM],apparent Kd [2] [nM],apparent Kd [3] [nM],apparent Kd [4] [nM]
AAACACGGACAUGAGGAUCACCCAUGUGGCGAAAGCCUUGGGAGAAGGCCGAUAGCAAAGCUAUCGGAGGAUAUUCAUACCGUG,1200,61,–,–
AAACAUGUCCGAGGAUAUCUGAGAUCAUUUUCAAGAGAAGGCGGACAUGAGGAUCACCCAUGUCUCUCCUCAUCAACUCCAAAU,–,–,18.8,136
AAACAUGUCCGAGGAUAUCUGAGAUCAUUUUCAAGAGAAGGCGGACAUGAGGAUCACCCAUGUCUCUCCUCAUCGACUCCAAAU,–,–,6.32,21.1
AAACAUGUCCGAGGAUAUCUGGAAACAUUUCCAAGAGAAGGCGGACAUGAGGAUCACCCAUGUCUCUCCUCAUCAAAUCCAAAU,–,–,9.18,88.9
AAACAUGUCCGAGGAUAUCUGGAAACAUUUUCAAGAGAAGGCGGACAUGAGGAUCACCCAUGUCUCUCCUCAUCAAGUACAAAU,–,–,7.33,46.3
AAACUGCAUGUGAGGAUAUGCACCGGCUAAACCGGGCAGAAGGCACAUGAGGAUCACCCAUGUCAUCCUAUUGC,–,–,9.41,18.4
AAACUGUGAGGAUAUGGUGAGUAGUGCCUGAGCGCUGCUCACCAGAAGGCACAUGAGGAUCACCCAUGUAUAAC,–,–,24.8,62.1
AAAGAAGCACUUGGAACCGGACAAUGAGAAGGCCACGCACAUGAGGAUCACCCAUGUAAAGCUAUGGAGGAUAUCAUGAUGGAU,46.4,6.73,–,–
AAAGGACAUGAGGAUCACCCAUGUGAGGAUAUGCUCUACGAACGAAUACACAUGAGAAGCAGAAGGCACAUAAG,–,–,151,247
AAAGGACGAGGAUAUACAUGAGGAUCACCCAUGUAAGAAGCAUAAUAAAAUAACUUAUGUAGAAGGCGUCCAAA,–,–,20.5,84.4
AAAGGCCGAGGAUAUACAUGAGGAUCACCCAUGUGGACUCUGCAGAAUUGAUACCUUGGUAGAAGGUGGACCGG,–,–,23,18.4
AAAGUUGGUAGGCCCUCGGAACAUGAGGAUCACCCAUGUAAGGAGGAUAUGCCCGGUACCCGCUGGCAGAAGGCCUUAUAAGAC,–,–,6.74,42.5
AAAUCACAUGAGGAUCACCCAUGUGAGGAUAUGAUACUAUGUACUUCGGUACAUAGUAUCAGAAGGCAUGUGGA,–,–,32,36.8
AAAUCAGCAGGAUAUACGAUGUUAUGCUAGAUAGCGGGACCACAUGAGGAUCACCCAUGUAGAAGGGCUAGAUA,–,–,35,30.8
AAAUCUCAGAUAGGAUAUAUAGGAUAACUUAAGACCUAACAUGAGGAUCACCCAUGUGAUUAUUCGUAGAAGGAUCAUUGACCC,166,175,–,–
AAAUUAAGAAGAGGAUAUUGACAUGAGGAUCACCCAUGUAUUUGGGAAUGUUUACUGAAUUCUUACAAGAAGGUUUACGAACUU,–,–,157,99.7
AAAUUUAACGAAGGAUAUGCUGACAUGAGGAUCACCCAUGUGUGCCUUGUGUUGCUGAAACGGGAGCAGAAGGUCGUAUACAUA,–,–,694,1180
AAAUUUAACGAAGGAUAUGCUGACAUGAGGAUCACCCAUGUGUGCUUUGUGUUGCUGAAAUUGGAGCAGAAGGUCGUAUACAUA,–,–,101,148
